Screens deposited in PubChem BioAssay by several laboratories.
Many of the other results were omitted from the sample, so hits are more common in it than they were.
PfG6PD inh: PfG6PD (Plasmodium falciparum) enzyme inhibition. PfGluPho enzyme, NADPH resazurin-diaphorase fluorescence. inhibition, % at 20 µM. actives 0.78% (n = 350,000);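 active = inhibition reaching at least a set limit at 20 µM in the primary screen, cut at about 59% in these data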
Diaphorase act: activates diaphorase or chemically reduces, flagging diaphorase assay artifacts; Diaphorase/resazurin coupled assay, resorufin fluorescence, 16 min; hits give high values; 1 = vehicle wells, 0 = NADH-free wells; activation factor at 20 µM; actives 0.005% (n = 190,000);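 active = diaphorase activity raised at least twofold by the compound at 20 µM; inactive = activation factor below 2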
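Assay system: bacterial diaphorase enzyme (C. kluyveri) / Input: enzyme 0.07 U/mL final / Medium: 50 mM HEPES pH 7.4 with 4.542 mM MgCl2, 0.005% Tween 20 / Doses: single compound dose of 20 µM, 1% DMSO final / Incubation: 16 min enzyme reaction, ambient temperature / Signal: fluorescence, excitation 544 nm and emission 590 nm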
Diaph inh CS: diaphorase inhibition or chemical oxidation counter-screen; diaphorase resazurin-to-resorufin fluorescence, NADH, 16 min; bacterial (C. kluyveri) enzyme, not human; inhibition, % at 20 µM; actives 0.69% (n = 190,000); AID 1217;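 active = primary screen inhibition at 20 µM above a set limit, cut at about 50% in these data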
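Detection: fluorescence of resorufin formed from resazurin, Ex 544/Em 590 nm; test system: Clostridium kluyveri diaphorase enzyme; amount: 0.14 U/mL diaphorase, enzyme working solution; times: 16-min room-temperature incubation before reading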
DTT redox prof: compounds producing H2O2 with reducing agent – biochemical, NIH compound library profiling, artefact control for MLSCN library redox annotation, primary screen. DTT-dependent redox cycling H2O2, phenol red/HRP absorbance; 100% = 100 µM peroxide control, 0% = buffer. actives 0.03% (n = 200,000). AID 878. activation, % at 10 µM;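 active = activation of at least 50% relative to the plate's high and low controls in the primary single-dose screen; inactive = activation below 50%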;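 note: compound incubated with DTT at 0.8 mM final as the reducing agent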
G6PDH counter: L. mesenteroides G6PDH inhibition counter-screen | Purified L. mesenteroides G6PDH, diaphorase/resazurin coupled fluorescence, 45 min | inhibition, % at 5 µM | actives 0.12% (n = 200,000)
Lmaj promast: Leishmania major promastigote growth inhibition; inhibition, % at 10 µM; Leishmania major promastigotes, resazurin fluorescence viability; actives 9% (n = 200,000);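 note: promastigotes grown with compound for 44 hours at 28 °C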
Each line names hits and unclear results; the compound was inactive in the other large screens. Cut-off read from the data, not from the text of the source, unless noted: active = inhibition above about 50%; inactive = the rest.

CC1CCN(CCn2c(=S)[nH]c3ccccc3c2=O)CC1	none (no result: Diaphorase act, Diaph inh CS, DTT redox prof, G6PDH counter, Lmaj promast)
COc1cc(-c2nc(-c3ccccc3)c(-c3cccs3)[nH]2)cc(OC)c1OC	Lmaj promast 90
CN(C)CCCNS(=O)(=O)c1ccc(Oc2ncc(C(F)(F)F)cc2Cl)cc1	Lmaj promast 95.0
CC1=NNC(=O)/C1=C\c1cn(-c2ccccc2)nc1-c1cccs1	Lmaj promast 100.5
CCOC(=O)c1c(-c2ccccc2)csc1NC(=O)CSc1nncs1	none
O=C(OCC(=O)c1c[nH]c2ccccc12)c1ccc([N+](=O)[O-])s1	Lmaj promast 100
OC(COc1ccc2c(c1)OCO2)CN1CCCCC1 (stereo not given)	none
N#Cc1c(NC(=O)CSc2nc3ccccc3s2)sc2c1CCCC2	none
COc1ccc(S(=O)(=O)N2CCOCC2)cc1NC(=O)CN1CCC(Cc2ccccc2)CC1	Lmaj promast 99.1
Cc1ccc2nsnc2c1S(=O)(=O)NCCc1c(C)[nH]c2ccc(F)cc12	Lmaj promast 98.2
CCN1C[C@@H]2[C@@H]3C(=O)N(Cc4ccccc4)C(=O)[C@@H]3[C@](C)(C1=O)N2C(=O)c1ccccc1	none (no result: Diaphorase act, Diaph inh CS, DTT redox prof, G6PDH counter, Lmaj promast)
Cc1ccc(CN=c2c([N+](=O)[O-])nn(-c3cccc(Cl)c3)n2O)cc1	none
CC1C/C(=C/c2ccco2)C(=O)/C(=C/c2ccco2)C1 (stereo not given)	none (no result: PfG6PD inh)
CCC(C)NCCOCCOc1ccc(Br)cc1 (stereo not given)	Lmaj promast 89
CCc1nc2ccccc2n1Cc1cc(=O)n2cc(C)ccc2n1	none
Cc1ccc(NC(=S)N(Cc2cccs2)Cc2cc3cccc(C)c3[nH]c2=O)cc1	Lmaj promast 91.9
CCNc1ccc(Br)cc(C(=O)/C=C/c2ccc(Cl)cc2Cl)c1=O	Diaph inh CS 54.2, Lmaj promast 97.8
COc1ccc(CCNC(=O)c2ccncc2)cc1OC	none
Cc1cccc(S(=O)(=O)c2c(N)n(/N=C/c3ccco3)c3nc4ccccc4nc23)c1	Lmaj promast 53.3
CCN(CC(=O)Nc1c(F)cccc1F)C(=O)CSCc1ccc(C)cc1	none (no result: Diaphorase act, Diaph inh CS, DTT redox prof, G6PDH counter, Lmaj promast)
CC(C)CCN1C(=O)c2ccc(C(=O)Nc3c[nH]c(=O)[nH]c3=O)cc2C1=O	none
Cc1cc(C)c2nc(N(CCCN(C)C)C(=O)c3ccc4c(c3)CCCC4)sc2c1	none (no result: Diaphorase act, Diaph inh CS, DTT redox prof, G6PDH counter, Lmaj promast)
N=C1C(c2nc3ccccc3c(=O)[nH]2)=C(O)CN1CCc1ccccc1	Lmaj promast 60
c1ccc(Cc2noc(CN3CCCN(C4Cc5ccccc5C4)CC3)n2)cc1	Lmaj promast 92
CCOC(=O)c1sc2c(c1C)C(c1cccs1)C1=C(CCCC1=O)N2 (stereo not given)	Lmaj promast 64
Cc1ccc2[nH]c(=O)c(CN(Cc3ccccc3Cl)C(=O)N3CCOCC3)cc2c1	none
CC1(CCc2ccc3c(c2)OCO3)NC(=O)c2ccccc2N1 (stereo not given)	Lmaj promast 100
Cc1ccc(-n2nnnc2Sc2ccc(S(=O)(=O)NCCN(C)C)cc2[N+](=O)[O-])cc1	Diaph inh CS 53, Lmaj promast 100
Cc1ccc2c(c1)c(N=Nc1cccc(C(=O)O)c1)c(O)n2C	Diaph inh CS 58.8
O=C(c1cccc(C(F)(F)F)c1)C1CCCN(Cc2ccc(OCCO)cc2)C1 (stereo not given)	Lmaj promast 81.0
O=C(c1ccccc1)c1ccc(OCC(O)CN2CCN(Cc3ccccc3)CC2)cc1 (stereo not given)	Lmaj promast 95.9
O=C(CN(C(=O)c1ccccc1Cl)C1CCCCC1)Nc1ccc(Cl)c([N+](=O)[O-])c1	Lmaj promast 80
O=C1CCCC2=C1C(c1ccc(O)c(O)c1)Nc1ccc3ncccc3c12 (stereo not given)	Diaph inh CS 71
CN(C)C=Nc1ccc([N+](=O)[O-])c2ccccc12	none (no result: Diaphorase act, Diaph inh CS, DTT redox prof, G6PDH counter, Lmaj promast)
COc1ccc(COc2cc(-c3cccc(OC)c3)nc3ccc(N)cc23)cc1	Lmaj promast 76
COc1ccc(C=Nc2ccc3[nH]ncc3c2)c(O)c1	Diaph inh CS 66
COc1cccc(OCC(O)CN2C(C)CCCC2C)c1 (stereo not given)	none
O=C(CN1C(=O)C2C3C=CC(C3)C2C1=O)OCC(=O)c1ccc(Cl)cc1 (stereo not given)	none (no result: Diaphorase act, Diaph inh CS, DTT redox prof, G6PDH counter, Lmaj promast)
Cc1ccc(O)c(/C=N/NC(=O)c2[nH]ncc2Br)c1	Lmaj promast 97.5
O=S(=O)(c1cnccc1N1CCN(/N=C/c2ccc(Cl)cc2)CC1)N1CCCCC1	Lmaj promast 79
COc1cccc(CN2CC(C(=O)NCCN3CCOC3=O)CCC2=O)c1 (stereo not given)	none (no result: Diaphorase act, Diaph inh CS, DTT redox prof, G6PDH counter, Lmaj promast)
O=C(NC1CCN(C(=O)Nc2ccc(F)cc2)CC1)c1ccccc1F	none (no result: Diaphorase act, Diaph inh CS, DTT redox prof, G6PDH counter, Lmaj promast)
COc1ccc(OC)c(C(=O)Cn2c3[n+](c4ccc(C(F)(F)F)cc42)CCCCC3)c1	Lmaj promast 98.9
C#CCN1C(=O)S/C(=C/C=C/c2ccc(N(C)C)cc2)C1=O	Lmaj promast 88
COc1cccc(/C=N\NC(=O)c2ccc(Cn3cc(Br)c([N+](=O)[O-])n3)o2)c1O	Lmaj promast 100.2
CCOc1cc(C2/C(=C(/O)c3ccc(OC(C)C)cc3)C(=O)C(=O)N2CCCOC)ccc1O (stereo not given)	none
CC1CCN(C(=O)C2CCN(CCCc3ccccc3)CC2)CC1	Lmaj promast 53 (no result: PfG6PD inh)
CC(C)N1C(=O)CC(Nc2cccc3cccc(N)c23)C1=O (stereo not given)	Diaph inh CS 52
Cc1ccc(S(=O)(=O)c2c(N)n(/N=C/c3ccco3)c3nc4ccccc4nc23)cc1	Lmaj promast 58.9
Cc1ccc(NC(=O)CN(C)C(=O)c2cc(-c3cccs3)nn2-c2ccccc2)cc1	none (no result: Diaphorase act, Diaph inh CS, DTT redox prof, G6PDH counter, Lmaj promast)
O=C(Nc1cccc(-c2nc3ccccc3[nH]2)c1)c1ccco1	none
O=C(NCCCn1ccnc1)/C(=C\c1cccs1)NC(=O)c1ccco1	Lmaj promast 55.9
Cc1ccc(-n2c(=O)c3c4c(sc3n(Cc3cc(=O)n5ccccc5n3)c2=O)CCC4)cc1C	Lmaj promast 74.0
COC(=O)c1nc(N)sc1C	none
COc1ccc(S(=O)(=O)N/N=C(/C)c2cccc(NC(=O)c3ccccc3Cl)c2)cc1	Lmaj promast 96.7
O=C(CCc1ccccc1)NC(=S)Nc1ccccc1[N+](=O)[O-]	none (no result: Diaphorase act, Diaph inh CS, DTT redox prof, G6PDH counter, Lmaj promast)
CN=C1SC(CC(=O)Nc2cccc(Cl)c2Cl)C(=O)N1C (stereo not given)	none
O=C(CN1C(=O)CCC1=O)NNc1ccc2ccccc2c1	Lmaj promast 96
OCCC1CN(Cc2cc3c(cc2Cl)OCO3)CCN1C1CCCC1 (stereo not given)	none
COCCNC(=O)/C(C#N)=C/c1ccc(O)cc1	none (no result: Diaphorase act, Diaph inh CS, DTT redox prof, G6PDH counter, Lmaj promast)
COc1ccc2[nH]cc(S(=O)(=O)c3ccc(C)cc3)c2c1	none
